From ChEMBL document CHEMBL1127480, “Evaluation of a vitamin-cloaking strategy for oligopeptide therapeutics: biotinylated HIV-1 protease inhibitors” (J Med Chem, 1994)
Activity calls are given as the source filed them. The rule behind the calls is not given here.

Tests used:
[1] = test system: CV-1; experiment: Inhibition of p24 expression was measured at 1 uM using vVK/CV-1 assay; assay type: functional, Cercopithecidae; details: Chlorocebus aethiops
[2] = Inhibition of viral RNA in HIVD34-infected PBMC assay on day 4 at concentration of 1 nM; assay type: functional; details: Homo sapiens, 96 h
[3] = p24 expression was measured by PBMC assay on day 4 at concentration of 1 nM; assay type: functional; details: Homo sapiens, 96 h
[4] = molecular target: Human immunodeficiency virus type 1 protease (Human immunodeficiency virus 1, UniProt Q72874); experiment: In vitro inhibitory activity against […]
[5] = p24 expression was measured by PBMC assay on day 4 at concentration of 10 nM; assay type: functional; details: Homo sapiens, 96 h
[6] = test system: Caco-2; experiment: % control value in caco-2-cell monolayer; assay type: functional, Homo sapiens; set-up: concentration or dose not given beside the values
In short: (§1)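 Caco-2 monolayers (passage 25) on Transwell inserts, equilibrated 30 min in HBSS with 25 mM glucose, 10 mM Hepes pH 7.35 at 37 °C. Apical side given 10 nM [3H]biotin alone or with 300 μM unlabeled biotin or conjugate (final MeOH 1–5%). Basolateral samples taken over time; [3H]mannitol integrity marker; Student's t-test; triplicate determinations.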

[7] = test system: Caco-2; experiment: Effect on the apical to basolateral transport of [3H]biotin in caco-2-cell monolayer; assay type: functional, Homo sapiens; in short: as §1
[8] = Inhibition of p24 expression in PBMC assay on day 4 at concentration of 100 nM; assay type: functional; details: Homo sapiens, 96 h
[9] = Inhibition of viral RNA in PBMC assay on day 4 at concentration of 100 nM; assay type: functional; details: Homo sapiens, 96 h
[10] = Inhibition of viral RNA in HIVD34-infected PBMC assay on day 4 at concentration of 10 nM; assay type: functional; details: Homo sapiens, 96 h
[11] = test system: CV-1; experiment: Inhibition of p24 expression was measured at 1 uM using vaccinia virus vVK/CV-1 assay; Inactive; assay type: functional, cell-based; details: Cercopithecidae
[12] = Inhibition of viral RNA in HIVD34-infected PBMC assay on day 4 at concentration of 4 nM; assay type: functional; details: Homo sapiens, 96 h
[13] = Inhibition of viral RNA in HIVD34-infected PBMC assay on day 4 at concentration of 40 nM; assay type: functional; details: Homo sapiens, 96 h
[14] = Inhibition of p24 expression in HIVD34-infected PBMC assay on day 4 at concentration of 4 nM; assay type: functional; details: Homo sapiens, 96 h
[15] = Inhibition of p24 expression in HIVD34-infected PBMC assay on day 4 at concentration of 40 nM; assay type: functional; details: Homo sapiens, 96 h
[16] = Inhibition of p24 expression in HIVD34-infected PBMC assay on day 4 at concentration of 1 nM; assay type: functional; details: Homo sapiens, 96 h
[17] = Inhibition of viral RNA in HIVD34-infected PBMC assay on day 4 at a concentration of 100 nM; assay type: functional; details: Homo sapiens, 96 h
[18] = Inhibition of p24 expression in HIVD34-infected PBMC assay on day 4 at concentration of 100 nM; assay type: functional; details: Homo sapiens, 96 h
[19] = Inhibition of p24 expression in HIVD34-infected PBMC assay on day 4 at concentration of 10 nM; assay type: functional; details: Homo sapiens, 96 h
[20] = test system: CV-1; experiment: Inhibition of p24 expression was measured at 1 uM using vVK/CV-1 assay; Inactive; assay type: functional, cell-based; details: Cercopithecidae

Compound | inhibition at 1 µM [1] | Ki [4] | Control [6] | Transport [7] | other results
CC[C@@H](C)[C@H](NC(=O)[C@H](C(C)C)[C@@H](O)[C@H](O)[C@H](CC1CCCCC1)NC(=O)c1ccccc1OCCCCC[C@@H]1SC[C@H]2NC(=O)N[C@@H]12)C(=O)NCc1ccccn1 | 24% | 10 nM | 85% | 15.8 pM min-1 (mg of protein)-1 | inhibition at 0.001 µM [2]: 15%; inhibition at 0.001 µM [3]: 2%; inhibition at 0.01 µM [5]: 5%; inhibition at 0.1 µM [8]: 83%; inhibition at 0.1 µM [9]: 17%; inhibition at 0.01 µM [10]: 10%
CC[C@@H](C)[C@H](NC(=O)[C@H](C(C)C)[C@@H](O)[C@H](O)[C@H](CC1CCCCC1)NC(=O)CCCC[C@@H]1SCC2NC(=O)N[C@@H]21)C(=O)NCc1ccccn1 (some centres undefined) | 9% | 45 nM | 129% | 24.1 pM min-1 (mg of protein)-1 | 
CC[C@@H](C)[C@@H](CNC(=O)CCCC[C@@H]1SC[C@@H]2NC(=O)NC21)NC(=O)[C@H](C(C)C)[C@@H](O)[C@H](O)[C@H](CC1CCCCC1)NC(=O)c1ccccc1OCCOc1ccccc1 (some centres undefined) |  | > 100 nM |  |  | inhibition [11]: inactive
Cc1cn([C@H]2C[C@H](N=[N+]=[N-])[C@@H](CO)O2)c(=O)[nH]c1=O [ZIDOVUDINE] |  |  |  |  | inhibition at 0.004 µM [12]: 0%; inhibition at 0.04 µM [13]: 90%; inhibition at 0.004 µM [14]: 2%; inhibition at 0.04 µM [15]: 81%
CC[C@@H](C)[C@H](NC(=O)[C@H](C(C)C)[C@@H](O)[C@H](O)[C@H](CC1CCCCC1)NC(=O)c1ccccc1SCCCCC[C@@H]1SCC2NC(=O)NC21)C(=O)NCc1ccccn1 (some centres undefined) |  | 53 nM |  |  | 
CC[C@H](C)[C@H](NC(=O)[C@H](C(C)C)[C@@H](O)[C@H](O)[C@H](CC1CCCCC1)NC(=O)[C@H](Cc1c[nH]cn1)NC(=O)COc1cccc2ccccc12)C(=O)NCc1ccccn1 | > 80% | < 1 nM |  |  | inhibition at 0.001 µM [16]: 38%; inhibition at 0.001 µM [2]: 30%; inhibition at 0.1 µM [17]: 98%; inhibition at 0.1 µM [18]: 95%; inhibition at 0.01 µM [19]: 82%; inhibition at 0.01 µM [10]: 80%
O=C(O)CCCC[C@@H]1SC[C@@H]2NC(=O)N[C@@H]21 [BIOTIN] |  |  | 0% | 0 pM min-1 (mg of protein)-1 | 
CC[C@@H](C)[C@H](NC(=O)[C@H](C(C)C)[C@@H](O)[C@H](O)[C@H](CC1CCCCC1)NC(=O)CCCCCNC(=O)CCCC[C@@H]1SCC2NC(=O)N[C@@H]21)C(=O)NCc1ccccn1 (some centres undefined) |  | 20 nM | 111% | 20.6 pM min-1 (mg of protein)-1 | inhibition [20]: inactive
CC[C@@H](C)[C@H](NC(=O)[C@H](C(C)C)[C@@H](O)[C@H](O)[C@H](CC1CCCCC1)NC(=O)CCCC[C@@H]1SCC2NC(=O)NC21)C(=O)NCCc1scnc1C (some centres undefined) | 15% | 130 nM |  |  | 
CC[C@@H](C)[C@H](NC(=O)[C@H](C(C)C)[C@@H](O)[C@H](O)[C@H](CC1CCCCC1)NC(=O)[C@@H](NC(=O)CCCC[C@H]1SC[C@H]2NC(=O)NC21)C(C)C)C(=O)NCc1ccccn1 (some centres undefined) | 26% | < 4 nM | 122% | 22.7 pM min-1 (mg of protein)-1 | inhibition at 0.001 µM [16]: 7%; inhibition at 0.001 µM [2]: 18%; inhibition at 0.1 µM [8]: 89%; inhibition at 0.1 µM [9]: 69%; inhibition at 0.01 µM [19]: 11%; inhibition at 0.01 µM [10]: 22%
CC[C@@H](C)[C@H](NC(=O)[C@H](C(C)C)[C@@H](O)[C@H](O)[C@H](CC1CCCCC1)NC(=O)c1ccccc1SCCCCC[C@@H]1SCC2NC(=O)NC21)C(=O)NCCc1scnc1C (some centres undefined) | 34% | 4 nM |  |  | 
